Source: ChEMBL document CHEMBL1126286, “Oral hypoglycemic agents. Pyrimido[1,2-a]indoles and related compounds” (1992)

Legend:
Type in all cases: functional
[1] = test system: Rattus norvegicus; test: Hypoglycemic activity was tested in rats at a standard dose of 100 mg/kg and calculated as percent of vehicle control after 2 hours (six rats per group)
How it was run: (§1)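 Fed male Sprague-Dawley CD rats (280-320 g), six per group, 100 mg/kg po as solution in water or suspension in 0.5% carboxymethylcellulose (1 mL/kg); parallel vehicle controls. Tail-vein blood (0.3 mL) taken 2 and 4 h post-dose into EDTA and Trasylol; plasma glucose by glucose oxidase-peroxidase, expressed as percent of vehicle control; Student-Newman-Keuls test for significance.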

[2] = species: Rattus norvegicus; test: Potency to dissociate hypoglycemic activity relative to compound 38
How it was run: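 Three-point oral dose-response in fed male Sprague-Dawley CD rats, eight per group, with the reference standard run alongside; 10, 30 and 100 mg/kg po (some studies 10, 20, 50 mg/kg). Rats exsanguinated by decapitation at 4 h; blood into EDTA and Trasylol, plasma glucose by glucose oxidase-peroxidase; potency relative to standard.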

[3] = test system: Rattus norvegicus; test: Hypoglycemic activity was tested in rats at a standard dose of 100 mg/kg and calculated as percent of vehicle control after 4 hours (six rats per group); how it was run: as §1

| SMILES | Blood glucose [1] | Relative potency [2] | Blood glucose [3] | Blood glucose ([1]; 100 mg/kg) | Blood glucose ([3]; 100 mg/kg) |
| --- | --- | --- | --- | --- | --- |
| CC1(C)CN=C2N(C1)c1ccccc1C2(N)c1ccccc1.Cl.Cl (stereo unspecified) | 78% | 0.9 | 68% |  |  |
| Cl.Cl.NC1(c2ccccc2)C2=NCCCN2c2ccccc21 (stereo unspecified) | 84% | 0.47 | 93% |  |  |
| Cl.Cl.OC1(c2ccccc2)C2=NCC3(CCNCC3)CN2c2ccccc21 (stereo unspecified) | 102% |  | 92% |  |  |
| CC1(C)CN=C2N(C1)c1ccccc1C2(NC(=O)c1ccccc1)c1ccccc1.Cl (stereo unspecified) | 104% |  | 116% |  |  |
| CCCCC1(O)C2=NCC3(CCCCC3)CN2c2ccccc21.Cl (stereo unspecified) | 60% | 3.69 | 68% |  |  |
| C=CCC1(O)C2=NCC(C)(C)CN2c2ccccc21.Cl (stereo unspecified) | 86% |  | 74% |  |  |
| CC1(C)CN=C2N(C1)c1ccccc1C2(O)C1CC1.Cl (stereo unspecified) | 83% | 0.11 | 81% |  |  |
| CCC1(O)C2=NCC(C)(C)CN2c2ccccc21.Cl (stereo unspecified) | 89% |  | 93% |  |  |
| CC(C)(C)CC1(O)C2=NCC(C)(C)CN2c2ccccc21.Cl (stereo unspecified) | 68% | 0.65 | 81% |  |  |
| CC1(C)CN=C2N(C1)c1ccccc1C2(NS(C)(=O)=O)c1ccccc1.Cl (stereo unspecified) | 76% | 0.04 | 67% |  |  |
| CCCC(=O)NC1(c2ccccc2)C2=NCC(C)(C)CN2c2ccccc21.Cl (stereo unspecified) | 101% |  | 77% |  |  |
| CCCCC1(O)C2=NCC(C)(C)CN2c2ccccc21.Cl (stereo unspecified) | 58% |  | 67% |  |  |
| Cl.OC1(c2ccc3ccccc3c2)C2=NCCCN2c2ccccc21 (stereo unspecified) | 88% | 0.01 | 64% |  |  |
| Cl.OC1(c2ccccc2)C2=NCCCN2c2ccccc21 (stereo unspecified) | 86% | 0.52 | 82% |  |  |
| Cl.OC1(CC2CCCCC2)C2=NCCCN2c2ccccc21 (stereo unspecified) | 77% | 0.12 | 81% |  |  |
| CC(C)CC1(O)C2=NCCCN2c2ccccc21.Cl (stereo unspecified) | 79% |  | 86% |  |  |
| CCOCCCCC1(O)C2=NCCCN2c2ccccc21.Cl (stereo unspecified) | 100% |  | 96% |  |  |
| COCC(C)CC1(O)C2=NCCCN2c2ccccc21.Cl (stereo unspecified) | 94% |  | 98% |  |  |
| CC1(C)CN=C2N(C1)c1ccccc1C2(O)c1ccccc1.Cl (stereo unspecified) | 90% | 1 | 75% |  |  |
| COCC(C)CC1(O)C2=NCC(C)(C)CN2c2ccccc21.Cl (stereo unspecified) | 73% | 0.47 | 72% |  |  |
| CC(=O)NC1(c2ccccc2)C2=NCC3(CCCC3)CN2c2ccccc21.Cl (stereo unspecified) | 99% |  | 90% |  |  |
| CC(C)CC1(O)C2=NCC(C)(C)CN2c2ccccc21.Cl (stereo unspecified) | 88% | 0.69 | 77% |  |  |
| Cl.OCC#CC1(O)C2=NCCCN2c2ccccc21 (stereo unspecified) | 94% |  | 94% |  |  |
| CC(=O)NC1(c2cccc(Cl)c2)C2=NCCCN2c2ccccc21.Cl (stereo unspecified) | 89% | 0.5 | 85% |  |  |

| SMILES | Blood glucose [1] | Relative potency [2] | Blood glucose [3] | Blood glucose ([1]; 100 mg/kg) | Blood glucose ([3]; 100 mg/kg) |
| --- | --- | --- | --- | --- | --- |
| Cl.NC1(c2cccc(Cl)c2)C2=NCCCN2c2ccccc21 (stereo unspecified) | 95% |  | 84% |  |  |
| COCCCCC1(O)C2=NCC(C)(C)CN2c2ccccc21.Cl (stereo unspecified) | 79% | 0.05 | 87% |  |  |
| CCC(CC)CC1(O)C2=NCCCN2c2ccccc21.Cl (stereo unspecified) | 82% | 0.86 | 68% |  |  |
| Cl.OC1(c2cccc(Cl)c2)C2=NCCCN2c2ccccc21 (stereo unspecified) | 99% |  | 84% |  |  |
| CC(=O)NC1(c2ccccc2)C2=NCCCN2c2ccccc21.Cl (stereo unspecified) | 76% | 0.03 | 75% |  |  |
| CCCCCCC1(O)C2=NCC(C)(C)CN2c2ccccc21.Cl (stereo unspecified) | 103% |  | 107% |  |  |
| CC(C)CCC1(O)C2=NCC(C)(C)CN2c2ccccc21.Cl (stereo unspecified) | 65% |  | 78% |  |  |
| COCCCCC1(O)C2=NCCCN2c2ccccc21.Cl (stereo unspecified) | 86% |  | 87% |  |  |
| CCOCCCCC1(O)C2=NCC(C)(C)CN2c2ccccc21.Cl (stereo unspecified) | 88% |  | 86% |  |  |
| Cl.OC1(c2ccccc2)C2=NCC3(CCCCCC3)CN2c2ccccc21 (stereo unspecified) | 87% | 0.3 | 76% |  |  |
| Cl.OC1(c2ccccc2)C2=NCC3(CCCC3)CN2c2ccccc21 (stereo unspecified) | 75% | 0.1 | 71% |  |  |
| CC(CCC1(O)C2=NCCCN2c2ccccc21)c1ccccc1.Cl (stereo unspecified) | 99% |  | 88% |  |  |
| COC(C)CCC1(O)C2=NCCCN2c2ccccc21.Cl (stereo unspecified) | 88% |  | 95% |  |  |
| Cc1ccc(S(=O)(=O)NC(=O)NC2(c3ccccc3)C3=NCC(C)(C)CN3c3ccccc32)cc1.Cl (stereo unspecified) | 101% |  | 90% |  |  |
| CC(=O)NC1(c2ccccc2)C2=NCC(C)(C)CN2c2ccccc21.Cl (stereo unspecified) | 85% | 0.03 | 77% |  |  |
| COC(C)CCC1(O)C2=NCC(C)(C)CN2c2ccccc21.Cl (stereo unspecified) | 69% | 1.1 | 73% |  |  |
| CC1(C)CN=C2N(C1)c1ccccc1C2(O)CCCCOCc1ccccc1.Cl (stereo unspecified) | 76% |  | 91% |  |  |
| CC(=O)NC1(c2ccc3ccccc3c2)C2=NCCCN2c2ccccc21.Cl (stereo unspecified) | 104% |  | 100% |  |  |
| CC(=O)NC1(c2ccccc2)C2=NCCCCN2c2ccccc21.Cl (stereo unspecified) | 86% | 0.13 | 73% |  |  |
| CC1(C)CN=C2N(C1)c1ccccc1C2(O)CC1CCCCC1.Cl (stereo unspecified) | 79% |  | 84% |  |  |
| Cl.OC1(c2ccccc2)C2=NCC3(CCCCC3)CN2c2ccccc21 (stereo unspecified) |  | 1.33 |  | 78% | 60% |
| Cl.OC1(c2ccccc2)C2=NCC3(CCCCC3)CN2c2ccccc21 (single isomer, unassigned; (+)) |  |  |  | 82% | 69% |
| Cl.OC1(c2ccccc2)C2=NCC3(CCCCC3)CN2c2ccccc21 (single isomer, unassigned; (-)) |  |  |  | 81% | 71% |
